Experimental data published in PMC11790068 (Journal of medicinal chemistry, 2015).
“Also recorded” adds a separate entry of the source.

What was measured:
[1] = system: CT-L activity of purified 20S human proteasomes (β5, β5i, β1i); test: Enzyme kinetics assay, CT-L activity of purified 20S proteasomes; format: biochemical; details: for Inhibition of the CT-L activity of purified proteasomes: purified 20S CP and IP, β5, β5i, β1i, result in words; for Activation of the CT-L activity of proteasomes: at 10 μM, purified proteasomes
Method in brief: (§1)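 Purified human 20S constitutive and immunoproteasome (0.5 µg/mL) was preincubated with test compound for 30 min at room temperature in 20 mM Tris-HCl, 0.5 mM EDTA, 0.035% SDS. Reactions were started with a subunit-selective AMC substrate: β1 Ac-nLPnLD-AMC 100 µM; β2/β2i Boc-LRR-AMC 200 µM; β5 Ac-WLA-AMC 20 µM; β1i Ac-PAL-AMC 100 µM; β5i Ac-ANW-AMC 100 µM. AMC fluorescence (ex 360/em 460 nm) was followed for 90 min at room temperature.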

[2] = target: C-L activity responsible β1 subunit of purified 20S human proteasome (Homo sapiens, UniProt P28072); test: Enzyme kinetics assay, C-L activity of purified 20S proteasome; format: biochemical; details: result in words
Method in brief: as §1

[3] = system: proteasomal CT-L activity of RPMI 8226 cell extracts; test: CT-L activity of proteasomes in cell extracts; format: biochemical, human; details: result in words
Method in brief: (§2)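 Cytosolic extracts of RPMI-8226 cells were prepared by the Kisselev and Goldberg method and used in place of purified 20S proteasome. Hydrolysis of fluorogenic substrates was measured as AMC release: Suc-LLVY-AMC for CT-L, Z-LLE-AMC for C-L and Boc-LRR-AMC for T-L activity. Fluorescence was read at excitation 360 and emission 460 nm.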

[4] = system: proteasomal T-L activity of RPMI 8226 cell extracts; test: T-L activity of proteasomes in cell extracts; format: biochemical, human; details: result in words
Method in brief: as §2

[5] = target: T1, proteasomal C-L activity of RPMI 8226 cell extracts (Homo sapiens, UniProt P28072); test: C-L activity of proteasomes in cell extracts; format: biochemical; details: result in words
T1 sequence (P28072 1-239): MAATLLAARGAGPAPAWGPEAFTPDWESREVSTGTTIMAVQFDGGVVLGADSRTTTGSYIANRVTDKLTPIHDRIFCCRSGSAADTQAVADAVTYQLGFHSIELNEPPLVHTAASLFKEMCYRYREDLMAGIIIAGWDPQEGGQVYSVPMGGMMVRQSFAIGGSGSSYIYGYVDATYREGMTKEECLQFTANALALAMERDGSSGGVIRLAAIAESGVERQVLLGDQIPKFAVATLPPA
Method in brief: as §2

[6] = system: proteasome in RPMI 8226 cell lysates (Suc-LLVY-AMC hydrolysis); test: Jump dilution reversibility assay; format: biochemical, human
Method in brief: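 RPMI 8226 lysate (30 µg total protein) was incubated with test compound at 10 µM in 20S proteasome assay buffer for 30 min at room temperature. Baseline Suc-LLVY-AMC hydrolysis was recorded in a cuvette. The mixture was then rapidly diluted 25-fold in assay buffer (10 to 0.4 µM compound), and substrate hydrolysis was monitored for about 30 min.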

[7] = system: BxPC-3 cell lines with acquired resistance to bortezomib or carfilzomib; test: Cytotoxicity in bortezomib- or carfilzomib-resistant BxPC-3 sublines; format: cell-based, human; details: BxPC-3 sublines adapted to 60 nM bortezomib or 200 nM carfilzomib
[8] = system: cancer cell lines including LNCaP prostate cancer cells; test: Cytotoxicity of G4-1 in cancer cell lines; format: cell-based, human; details: variety of cancer cell lines including LNCaP; 72 h
Method in brief: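 Log-phase adherent cells were seeded at 7,000–10,000 per well; suspension RPMI 8226 cells were pelleted and seeded at 10,000 per well. Viability was read after 72 h by CellTiter Glo luminescence or CellTiter 96 Aqueous One absorbance.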

LNCaP tumors = test: In vivo efficacy assay, LNCaP xenograft; design: species or system mouse; details: 5 mg/kg i.p. twice a week for 4 weeks

In the case of `Cc1ccc(OS(=O)(=O)c2cccc(C(F)(F)F)c2)c(-c2cc(-c3ccccc3)n(CCN[C@@H]3CCNC3)n2)c1` [G4], the “Inhibition of the CT-L activity of purified proteasomes” value (from here on “Inhibition … of purified proteasomes”) [1] is reported as “potently inhibit; also recorded: selectively inhibits; also recorded: preferentially inhibits” and the “Inhibition of the C-L activity (β1) of purified proteasome” value [2] is reported as “selectively inhibits; also recorded: preferentially inhibits”.

For `CC1=C(COC(=O)Cn2nc(-c3cc(C)ccc3OS(=O)(=O)c3cccc(C(F)(F)F)c3)cc2-c2ccccc2)Cc2ccccc21` [G4-16], the “Activation of the CT-L activity of proteasomes” value [1] was “up to 200%”.

For `Cc1ccc(OS(=O)(=O)c2cccc(C(F)(F)F)c2)c(-c2cc(-c3ccccc3)n(CC(=O)N[C@@H]3CCNC3)n2)c1` [G4-1], the “Inhibition of proteasomal CT-L activity of cell extracts” value [3] was “effectively inhibit”, the “Activity against the T-L activity of cell extracts” value [4] was “no activity” and the “Inhibition of proteasomal C-L activity of cell extracts” value [5] was “effectively inhibit”. The “Inhibition of proteasomal activity after preincubation” value ([6]; 10 μM, 30 min preincubation with RPMI 8226 cell extracts) was “nearly complete inhibition”, the Inhibitor dissociation half-life ([6]; after 25-fold dilution from 10 to 0.4 μM) was “approximately 3.2 min” and the “Mode of proteasome inhibition” value ([6]; jump dilution, upward curvature of progress curve) was “reversibility”. For the same compound, the “Impact of acquired resistance to bortezomib or carfilzomib on anticancer effect” value [7] was “not negatively impacted”, the “Anticancer activity against cancer cell lines” value [8] was “good anticancer activity” and the “Inhibition … of purified proteasomes” value [1] was “most potent inhibitor”. The “Body weight of mice over the course of treatment” value (LNCaP tumors) was “maintained normal weight gain”, the “Systemic toxicity in mice” value (LNCaP tumors) was “without apparent systemic toxicity” and the “Tumor growth in vivo” value (LNCaP tumors; nude mice bearing LNCaP tumors) was “effectively suppressed tumor growth”.

`Cc1ccc(OS(=O)(=O)c2cccc(C(F)(F)F)c2)c(-c2cc(C3CCCCC3)n(CCN[C@@H]3CCNC3)n2)c1` [G4-40] was tested, and the “Inhibition … of purified proteasomes” value [1] was “potently inhibit”.

In the case of `Cc1ccc(OS(=O)(=O)c2cccc(C(F)(F)F)c2)c(-c2cc(C3CCCN(C(=O)N[C@@H]4CCNC4)C3)n(CCN[C@@H]3CCNC3)n2)c1` (stereo partly shown) [G4-42], the “Inhibition … of purified proteasomes” value [1] is reported as “potently inhibit”.

For `Cc1ccc(OS(=O)(=O)c2ccc(F)c([N+](=O)[O-])c2)c(-c2cc(-c3ccccc3)n(CCN[C@@H]3CCNC3)n2)c1` [G4–21], the “Activation of the CT-L activity of proteasomes” value [1] was “up to 200%”.

For `Cc1ccc(OS(=O)(=O)c2cccc(C(F)(F)F)c2)c(-c2cc(C3CCCNC3)n(CCN[C@@H]3CCNC3)n2)c1` (stereo partly shown) [G4-41], the “Inhibition … of purified proteasomes” value [1] was “potently inhibit”.
